ChEMBL document CHEMBL1154278, “Cassiarins C-E, antiplasmodial alkaloids from the flowers of Cassia siamea” (J Nat Prod, 2009)

Experiments:
Plasmodium falciparum = experiment: Antimalarial activity against Plasmodium falciparum 3D7 by Giemsa staining; format: functional, organism-based
In short: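 P. falciparum 3D7 clone grown in human erythrocyte culture (Trager–Jensen) in 24-well plates. Compounds dissolved in DMSO (final <0.5%) and diluted in RPMI 1640 with 10% human plasma, 25 mM HEPES and 25 mM NaHCO₃ to final 10, 1, 0.1, 0.01, 0.001 µg/mL. Growth read from MeOH-fixed, Giemsa-stained smears; IC50 = 50% growth inhibition versus untreated control.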

HL-60 (Homo sapiens) = experiment: Cytotoxicity against human HL-60 cells

| SMILES | IC50 (Plasmodium falciparum) [µM] | IC50 (HL-60 (Homo sapiens)) [µM] |
| --- | --- | --- |
| Cc1cc2cc(O)cc3c2c(n1)CC(C)O3 (configuration not stated) [CASSIARIN C] | 24.2 | > 100 |
| Cc1cc2cc(=O)cc3oc(C)cc(o1)c23 [ANHYDROBARAKOL] | 4.7 | > 100 |
| CC(=O)Cc1cc(O)cc2oc(CC3(C)Cc4nc(C)cc5cc(O)cc(c45)O3)cc(=O)c12 (configuration not stated) [CASSIARIN D] | 3.6 | > 100 |
| Cc1cc2c3c(cc(=O)cc-3o1)CC(C)O2 (configuration not stated) | 2.3 | > 100 |
| Cc1cc2cc(O)cc3c2c(n1)C=C(CC1(C)Cc2nc(C)cc4cc(O)cc(c24)O1)O3 (configuration not stated) [CASSIARIN E] | 7.3 | > 100 |
| CC(=O)Cc1cc(O)cc2oc(C)cc(=O)c12 | 8.6 | > 100 |
